From ChEMBL document CHEMBL1156597, “Structure-activity relationship of kahalalide F synthetic analogues” (J Med Chem, 2008)

Columns and labels:
SK-MEL-28 = test: Cytotoxicity against human SK-MEL-28 cells after 48 hrs by SRB assay; type: functional, cell-based; settings: Homo sapiens, SK-MEL-28, 48 h; for CC50: read-out: LC50 (the source's name)
Method in brief: (§1)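 Cells grown in RPMI 1640 with 10% FBS and penicillin/streptomycin at 37 °C and 5% CO₂, trypsinized, then seeded at 5 × 10³/well. After 18 h drug-free attachment, samples in DMSO/EtOH/PBS (0.5:0.5:99) were added for 48 h continuous exposure. Cells were fixed with cold TCA (1 h, 4 °C) and stained with SRB (10 min). Tris-solubilized stain read at 490 nm. Triplicate wells, mean ± SD; GI₅₀ derived.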

LoVo [1] = test: Cytotoxicity against human doxorubicin resistant LoVo cells after 48 hrs by SRB assay; type: functional; settings: for CC50: read-out: LC50 (the source's name); method in brief: as §1
[2] = Cytotoxicity against human IGROV cells after 48 hrs by SRB assay; type: functional; settings: for CC50: read-out: LC50 (the source's name); method in brief: as §1
K562 = test: Cytotoxicity against human K562 cells after 48 hrs by SRB assay; type: functional; settings: K562, 48 h; for CC50: read-out: LC50 (the source's name); method in brief: as §1
LoVo [3] = test: Cytotoxicity against human LoVo cells after 48 hrs by SRB assay; type: functional; settings: for CC50: read-out: LC50 (the source's name)
[4] = Cytotoxicity against human HeLa-APL cells after 48 hrs by SRB assay; type: functional; method in brief: as §1
PANC-1 = test: Cytotoxicity against human PANC1 cells after 48 hrs by SRB assay; type: functional; settings: PANC-1, 48 h; for CC50: read-out: LC50 (the source's name); method in brief: as §1
SK-BR-3 = test: Cytotoxicity against human SKBR3 cells after 48 hrs by SRB assay; type: functional; settings: SK-BR-3, 48 h; for CC50: read-out: LC50 (the source's name); method in brief: as §1
HeLa = test: Cytotoxicity against human HeLa cells after 48 hrs by SRB assay; type: functional; settings: for CC50: read-out: LC50 (the source's name); method in brief: as §1
LNCaP = test: Cytotoxicity against human LNcaP cells after 48 hrs by SRB assay; type: functional; settings: for CC50: read-out: LC50 (the source's name); method in brief: as §1
[5] = Cytotoxicity against human IGROV-ET cells after 48 hrs by SRB assay; type: functional; settings: for CC50: read-out: LC50 (the source's name); method in brief: as §1
DU-145 = test: Cytotoxicity against human DU145 cells after 48 hrs by SRB assay; type: functional, cell-based; settings: Homo sapiens, DU-145, 48 h; for CC50: read-out: LC50 (the source's name); method in brief: as §1
HT-29 = test: Cytotoxicity against human HT29 cells after 48 hrs by SRB assay; type: functional, cell-based; settings: Homo sapiens, HT-29, 48 h; for CC50: read-out: LC50 (the source's name); method in brief: as §1
A549 = test: Cytotoxicity against human A549 cells after 48 hrs by SRB assay; type: functional, cell-based; settings: Homo sapiens, A549, 48 h; method in brief: as §1

Compound: C/C=C1\NC(=O)[C@H](Cc2ccccc2)NC(=O)[C@@H](C(C)C)NC(=O)[C@@H]([C@H](C)CC)NC(=O)[C@H](NC(=O)[C@H](NC(=O)[C@H](CCCN)NC(=O)[C@H]2CCCN2C(=O)[C@H](NC(=O)[C@@H](NC(=O)[C@@H](NC(=O)[C@H](NC(=O)CCCCCC)C(C)C)[C@@H](C)O)C(C)C)C(C)C)[C@H](C)CC)[C@H](C)OC(=O)[C@H](C(C)C)NC1=O
- GI50 (SK-MEL-28): 915 nM
- GI50 (SK-MEL-28; read-out: GI50): 808 nM
- CC50 (SK-MEL-28): 991 nM
- GI50 (LoVo [1]): 264 nM
- TGI (LoVo [1]): 244 nM
- CC50 (LoVo [1]): 175 nM
- GI50 [2]: 404 nM
- GI50 ([2]; read-out: GI50): 354 nM
- CC50 [2]: 421 nM
- GI50 (K562): 2740 nM
- TGI (K562): 2970 nM
- CC50 (K562): 1990 nM
- GI50 (LoVo [3]): 320 nM
- TGI (LoVo [3]): 324 nM
- CC50 (LoVo [3]): 326 nM
- GI50 [4]: 781 nM
- LC50 (concentration giving 50% net cell kill) [4]: 864 nM
- TGI [4]: 822 nM
- GI50 (PANC-1): 2360 nM
- TGI (PANC-1): 3780 nM
- CC50 (PANC-1): 2720 nM
- GI50 (SK-BR-3): 36.3 nM
- GI50 (SK-BR-3; read-out: GI50): 227 nM
- CC50 (SK-BR-3): 363 nM
- GI50 (HeLa): 965 nM
- TGI (HeLa): 882 nM
- CC50 (HeLa): 806 nM
- GI50 (LNCaP): 1090 nM
- TGI (LNCaP): 863 nM
- CC50 (LNCaP): 861 nM
- GI50 [5]: 304 nM
- GI50 ([5]; read-out: GI50): 289 nM
- CC50 [5]: 394 nM
- GI50 (DU-145): 880 nM
- GI50 (DU-145; read-out: GI50): 848 nM
- CC50 (DU-145): 895 nM
- GI50 (HT-29): 499 nM
- TGI (HT-29): 583 nM
- CC50 (HT-29): 1070 nM
- LC50 (A549): 1150 nM
- TGI (A549): 1160 nM
- GI50 (A549; read-out: GI50): 1180 nM

Compound: C/C=C1\NC(=O)[C@H](Cc2ccccc2)NC(=O)[C@@H](C(C)C)NC(=O)[C@@H]([C@H](C)CC)NC(=O)[C@H](NC(=O)[C@H](NC(=O)[C@H](CCCN)NC(=O)[C@H]2CCCN2C(=O)[C@H](NC(=O)[C@@H](NC(=O)[C@@H](NC(=O)[C@H](NC(=O)CCCCCCC)C(C)C)[C@@H](C)O)C(C)C)C(C)C)[C@H](C)CC)[C@H](C)OC(=O)[C@H](C(C)C)NC1=O
- GI50 (SK-MEL-28): 949 nM
- GI50 (SK-MEL-28; read-out: GI50): 933 nM
- CC50 (SK-MEL-28): 966 nM
- GI50 (LoVo [1]): 299 nM
- TGI (LoVo [1]): 289 nM
- CC50 (LoVo [1]): 278 nM
- GI50 [2]: 580 nM
- GI50 ([2]; read-out: GI50): 684 nM
- CC50 [2]: 509 nM
- GI50 (K562): 1000 nM
- TGI (K562): 1230 nM
- CC50 (K562): 1500 nM
- GI50 (LoVo [3]): 321 nM
- TGI (LoVo [3]): 396 nM
- CC50 (LoVo [3]): 443 nM
- GI50 [4]: 527 nM
- LC50 (concentration giving 50% net cell kill) [4]: 1220 nM
- TGI [4]: 808 nM
- GI50 (PANC-1): 2830 nM
- TGI (PANC-1): 4210 nM
- CC50 (PANC-1): 2290 nM
- TGI (SK-BR-3): 359 nM
- GI50 (SK-BR-3; read-out: GI50): 343 nM
- CC50 (SK-BR-3): 374 nM
- GI50 (HeLa): 946 nM
- TGI (HeLa): 1010 nM
- CC50 (HeLa): 1080 nM
- GI50 (LNCaP): 779 nM
- TGI (LNCaP): 837 nM
- CC50 (LNCaP): 889 nM
- GI50 [5]: 513 nM
- GI50 ([5]; read-out: GI50): 529 nM
- CC50 [5]: 393 nM
- GI50 (DU-145): 666 nM
- GI50 (DU-145; read-out: GI50): 578 nM
- CC50 (DU-145): 758 nM
- GI50 (HT-29): 578 nM
- TGI (HT-29): 587 nM
- CC50 (HT-29): 917 nM
- LC50 (A549): 1200 nM
- TGI (A549): 1130 nM
- GI50 (A549; read-out: GI50): 1050 nM

Compound: C/C=C1\NC(=O)[C@H](Cc2ccccc2)NC(=O)[C@@H](C(C)C)NC(=O)[C@@H]([C@H](C)CC)NC(=O)[C@H](NC(=O)[C@H](NC(=O)[C@H](CCCN)NC(=O)[C@H]2CCCN2C(=O)[C@H](NC(=O)[C@@H](NC(=O)[C@@H](NC(=O)[C@H](NC(=O)C(F)(F)C(F)(F)C(F)(F)C(F)(F)C(F)(F)C(F)(F)F)C(C)C)[C@@H](C)O)C(C)C)C(C)C)[C@H](C)CC)[C@H](C)OC(=O)[C@H](C(C)C)NC1=O
- GI50 (SK-MEL-28): 765 nM
- GI50 (SK-MEL-28; read-out: GI50): 734 nM
- CC50 (SK-MEL-28): 794 nM
- GI50 (LoVo [1]): 286 nM
- TGI (LoVo [1]): 289 nM
- CC50 (LoVo [1]): 290 nM
- GI50 [2]: 584 nM
- GI50 ([2]; read-out: GI50): 854 nM
- CC50 [2]: 459 nM
- GI50 (K562): 830 nM
- TGI (K562): 1010 nM
- CC50 (K562): 1220 nM
- GI50 (LoVo [3]): 1160 nM
- TGI (LoVo [3]): 1180 nM
- CC50 (LoVo [3]): 798 nM
- GI50 [4]: 596 nM
- LC50 (concentration giving 50% net cell kill) [4]: 1200 nM
- TGI [4]: 888 nM
- GI50 (PANC-1): 2320 nM
- TGI (PANC-1): 3460 nM
- CC50 (PANC-1): 2000 nM
- TGI (SK-BR-3): 453 nM
- GI50 (SK-BR-3; read-out: GI50): 291 nM
- CC50 (SK-BR-3): 578 nM
- GI50 (HeLa): 961 nM
- TGI (HeLa): 947 nM
- CC50 (HeLa): 931 nM
- GI50 (LNCaP): 758 nM
- TGI (LNCaP): 757 nM
- CC50 (LNCaP): 753 nM
- GI50 [5]: 814 nM
- GI50 ([5]; read-out: GI50): 697 nM
- CC50 [5]: 1040 nM
- GI50 (DU-145): 614 nM
- GI50 (DU-145; read-out: GI50): 534 nM
- CC50 (DU-145): 708 nM
- GI50 (HT-29): 513 nM
- TGI (HT-29): 520 nM
- CC50 (HT-29): 563 nM
- GI50 (A549): 745 nM
- LC50 (A549): 865 nM
- GI50 (A549; read-out: GI50): 636 nM
